# T cell HTS – modulates CD8 T cell binding to vesicles | 2C CD8+ T cell-vesicle binding, flow cytometry; stronger effect = lower value | response (vesicle binding), % at 7 µM | 0.068% of 330,000 active | AID 2052;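 active = response, share of CD8 T cells binding vesicles, and their 90th percentile fluorescence all below set limits, cut at about 80% in these data, passing the limit was not always enough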;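 note: values below 100% mean blocked vesicle binding to the CD8+ T cells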
#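 incubation = binding step 1.5 h, 37 °C, antibody labelling 20 min, ice | test system = 2C mouse CD8+ T cells | read-out basis = percent CD8+ FL2 mean versus row control | controls = Peptide-free naked vesicles (low) and QL9 vesicles with 0.7% DMSO vehicle (high) | detection = flow cytometry of vesicle-bound cells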
# Rin1-Abl PPI inh – inhibitors of human Rin1-Abl protein interaction | TR-FRET Rin1/Abl binding, biochemical | inhibition, % at 7.35 µM | AID 588664 | 0.4% of 360,000 active; in the data active = inhibition above about 5%, passing the limit was not always enough
# SKN-1 block – blocks SKN-1 activity in C. elegans. C. elegans VP596 Pgst-4::GFP/RFP ratio, acrylamide-induced, 24 h. inhibition, % at 21.8 µM. 0.49% of 360,000 active. AID 624304;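 active = interference check ratio from 0.5 to 1.5 plus GFP to RFP signal ratio inhibition reaching or exceeding a fixed threshold, cut at about 30% in these data, passing the limit was not always enough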
# GRK2 aptamer HTS – blocks RNA aptamer binding to human GRK2 | bead flow cytometry, FAM-aptamer displacement from GRK2 | inhibition of aptamer binding, % at 10 µM | 0.59% of 330,000 active | AID 488847;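 active = inhibition of aptamer binding above 40%, roughly 3 SD of noise, on plates passing a quality check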;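 note: median bead fluorescence of bound FAM aptamer so fluorescent compounds give negative values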
# Rce1 inhib – yeast Ras-converting enzyme inhibition; yeast membranes, quenched prenylated peptide cleavage fluorescence; AID 2563; calls only; Q03530; 0.27% of 290,000 active;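 active = fall in fluorescence gain of 50% or more versus controls, with final raw signal at or below 3038400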;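 note: plate controls were neutral control wells for no effect and wells lacking membranes for full effect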
# Myeloid diff MLP – promotes myeloid progenitor differentiation; ER-HoxA9 myeloid progenitors, lysozyme-GFP differentiation, flow cytometry; calls only at 10 µM; 1% of 360,000 active; AID 624256;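 active = normalized GFP-positive differentiation at or above the plate's own cutoff, the solvent-only control mean plus 3 SD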;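 note: cells exposed to compound for four days before flow analysis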
# Starred values were filed as active, the others as inactive; i = inactive; ? = inconclusive; nt = no result shown; + = active, no number. This is a sample that favours compounds with a hit; in the whole collection about 2.6% have one here.
SMILES,T cell HTS,Rin1-Abl PPI inh,SKN-1 block,GRK2 aptamer HTS,Rce1 inhib,Myeloid diff MLP
c1ccc(-c2csc(-c3cccnc3)n2)cc1,240,-4,42*,1,i,i
CC1(C)NC(=O)N(CCCCOc2ccc(Br)cc2Cl)C1=O,i,0,4,0,i,i
CC(C)[N+]1=C2C=CC=CC=C2SC12C([N+](=O)[O-])=CC(=[N+]([O-])[O-])C=C2[N+](=O)[O-] (centres undefined),259,2,-1,2,i,+
CCOC(=O)N1CCN(c2ccccc2OC)CC1,354,0,-7,0,i,i
CC(=O)c1c(O)cc(O)c(C(C)=O)c1O,318,2,11,0,+,i
[O-]/[N+](=C\c1ccco1)c1ccc(Cl)cc1,333,-3,36*,1,i,i
Cc1ccc(SC[C@H](C)CN2CCC(NC(=O)OCc3ccccc3)CCC2=O)cc1 (some centres undefined),nt,nt,-1,nt,nt,i
O=C(O)c1cc2ccccc2c(N=Nc2cccnc2)c1O,678,1,39*,0,i,?
O=c1c2ccccc2nc2n1CCCCN2,422,1,-14,0,+,i
CCCCc1ccc(NC(=S)N2CCC(O)CC2)cc1,183,5,-4,0,i,+
CC(C)[C@H](NC(=O)c1ccccc1)C(=O)OCC(=O)NCc1ccc2c(c1)OCO2,333,5,1,3,nt,i
CSCC[C@H](NC(=O)C1CCN(S(=O)(=O)c2ccc(C)cc2)CC1)C(=O)NCC1CCCO1 (some centres undefined),i,1,5,1,i,i
CNC(=O)C[C@@H]1C(=O)N(C2CCCCC2)CC1(C)C,nt,-3,2,nt,nt,+
CC(C)C[C@H]1CNC(=S)N1CC1CCCN1C[C@H](Cc1ccc(O)cc1)N1C[C@H](Cc2ccccc2)N(CC2CCCCCC2)C1=S (some centres undefined),nt,0,8,nt,nt,i
CCN(CC)CCn1c2ccccc2c2nc3ccc([N+](=O)[O-])cc3cc21,328,-5,10,15,i,?
Cc1ccccc1NS(=O)(=O)c1ccc(NC(=O)CSCc2ccc(Br)cc2)cc1,0.0*,0,0,5,i,i
CN(C)S(=O)(=O)c1cccc(C(=O)N=C2N=C3C=CC(Cl)=CN3Cc3ccccc32)c1,470,-2,57*,0,nt,i
COc1ccc(-c2cc(=O)oc3cc(OCC(=O)NCC(O)c4ccccc4)ccc23)cc1 (centres undefined),239,0,-9,0,i,i
O=C(Nc1cccc(C(F)(F)F)c1)C1CCN(S(=O)(=O)c2cccnc2)CC1,262,-1,6,0,i,i
COc1ccc(NC(=O)c2ccccc2NC(=O)CSc2ccccc2)cc1,266,-4,-2,0,i,i
CCC(=O)c1cc2c(C)cc(=O)oc2c(C)c1OC(C)=O,141,-1,2,83*,i,i
COc1cccc(N2CCN(C(=O)c3cccc(NC4=NC5CS(=O)(=O)CC5S4)c3)CC2)c1 (centres undefined),369,1,14,0,i,i
Cc1c(C)c2c(OCC(=O)NCc3ccncc3)cc3c(c2oc1=O)CCC(C)(C)O3,397,-2,5,0,+,i
CCOC(=O)/C(C#N)=N/Nc1ccc(S(=O)(=O)N2CCc3ccccc32)cc1,265,-4,-3,82*,i,i
Cc1ccc(NC(=O)C2CCN(c3ncnc4sc(C)c(C)c34)CC2)cc1S(=O)(=O)N(C)C,204,0,7,1,i,i
SMILES,T cell HTS,Rin1-Abl PPI inh,SKN-1 block,GRK2 aptamer HTS,Rce1 inhib,Myeloid diff MLP
CCOC(=O)c1ccc(S(=O)(=O)NNC(=O)COc2ccc(C)cc2)cc1,506,-3,-7,92*,i,i
O=C(Nc1nccs1)c1ccc(-c2ccc(F)cc2)o1,235,-2,52*,0,i,i
Cc1nonc1OCCNc1ccc([N+](=O)[O-])cc1[N+](=O)[O-],213,-7,21,0,nt,i
c1ccc(-c2nnc(C(c3ccccc3)c3ccccc3)o2)cc1,278,-4,6,4,i,i
O=c1c2ccccc2oc2cc(-c3ccc4cc[nH]c4c3)ccc12,385,3,19,2,nt,i
COc1ccc(C(Nc2ccccn2)c2oc(CO)cc(=O)c2O)cc1 (centres undefined),426,7.4*,-1,0,i,i
